Source: PubChem BioAssay (several laboratories)
The list is not random: actives were taken first. Their share in the collection is about 2.9%.
TAG inh – inhibitors of triacylglycerol accumulation | H9c2 cells, Nile Red lipid (TAG) fluorescence; cells loaded with 200 µM oleic acid | inhibition, % at 12.5 µM | hit rate 0.66% among 230,000 | AID 651582;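 active = pattern-corrected inhibition of lipid staining of at least 50% with the nuclear-stain viability signal not falling by more than 50%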;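 also: 0% = DMSO wells and 100% = triacsin C control wells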
MIN6 prolif – induces beta-cell replication in MIN6 cells; hit rate 0.29% among 330,000; MIN6 cells proliferation, ATPlite luminescence, 48 h; cells starved in 0.2% serum; 100% = growth in 10% serum; proliferation, % at 10 µM; AID 2380;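 active = compounds whose signal lies at least 3.5 SD above the mean of all wells on their plate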;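 also: 0% = DMSO-treated cells in low-serum medium and 100% = 10% serum control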
PG9 binder – small molecules binding HIV-1 gp120 antibody PG9. TR-FRET gp120-PG9 antibody binding. inhibition, % at 6.7 µM. hit rate 0.43% among 360,000. AID 624416; in the data active = inhibition above about 8.5%
iPSC survival up – hiPSC single-cell survival enhancement. hit rate 0.044% among 360,000. survival enhancement, % at 20 µM. AID 602274. ATPlite luminescence; 100% = ROCK inhibitor wells, 0% = DMSO; in the data active = survival enhancement above about 18%;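 also: cells exposed to compounds for 16 hours before the ATP read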
Rev-erbA mod – Rev-erb alpha (human) modulation | Rev-erbα–FITC-DNA binding, fluorescence polarization, 90 min | AID 1259318 | activity, % at 10 µM | hit rate 0.79% among 370,000 | P20393;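 active = activity above about 14%, limit read from the data; passing the limit was not always enough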;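 also: 0% = DMSO wells with 35 nM protein and 100% = DMSO wells with 750 nM protein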
Target sequence (P20393 whole entry, looked up): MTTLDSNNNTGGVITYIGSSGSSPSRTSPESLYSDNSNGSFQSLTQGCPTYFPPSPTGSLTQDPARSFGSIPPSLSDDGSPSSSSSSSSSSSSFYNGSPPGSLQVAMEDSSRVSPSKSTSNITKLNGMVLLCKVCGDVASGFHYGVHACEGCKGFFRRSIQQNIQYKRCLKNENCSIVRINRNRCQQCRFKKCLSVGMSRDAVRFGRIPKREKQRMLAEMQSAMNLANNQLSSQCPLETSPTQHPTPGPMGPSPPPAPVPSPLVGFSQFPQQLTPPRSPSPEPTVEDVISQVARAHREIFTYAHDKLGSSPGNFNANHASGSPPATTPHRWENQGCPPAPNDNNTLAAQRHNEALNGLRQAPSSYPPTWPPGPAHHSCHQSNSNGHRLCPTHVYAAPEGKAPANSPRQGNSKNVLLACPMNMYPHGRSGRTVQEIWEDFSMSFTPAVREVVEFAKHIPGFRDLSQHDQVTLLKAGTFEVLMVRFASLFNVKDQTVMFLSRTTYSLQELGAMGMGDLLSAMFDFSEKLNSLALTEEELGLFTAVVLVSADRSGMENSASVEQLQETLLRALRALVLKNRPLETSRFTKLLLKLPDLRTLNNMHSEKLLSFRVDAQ
T cruzi repl – blocks replication of Trypanosoma cruzi. hit rate 1.4% among 300,000. inhibition, % (test concentration not listed). T. cruzi beta-gal in NIH3T3, luminescence, 90 h;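 active = mean inhibition across valid replicates above about 55%, limit read from the data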;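 also: signal also drops with host cell toxicity which is not excluded here; 0% = plate median of DMSO wells and 100% = zero luminescence signal; higher percent means less beta-gal luminescence so fewer parasites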
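assay system = mouse NIH/3T3 fibroblasts infected with β-gal-expressing T. cruzi Tulahuen C4 | input = 5,000 NIH/3T3 host cells per well | buffer or medium = DMEM plus 2% FBS | timing = 3 h host attachment, then at least 90 h co-culture | measured by = GalScreen luminescence, 60 min | evaluation = luminescence reflecting intracellular parasite burden, expressed as percent inhibition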
NR1D1 mod conf – confirmation of modulators of human Rev-erb alpha DNA binding; shares compounds with Rev-erbA mod; Rev-erb alpha FITC-DNA binding, fluorescence polarization, 90 min; activation, % at 25 µM; hit rate 61% among 3,000; AID 1259319;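 active = activation at or above a set limit, or at least 3 SD above the negative control mean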;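 also: 0% = 35 nM protein with DMSO and 100% = 750 nM protein high control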
RORg counter – RORgamma DNA-binding activity, dose-response counter-screen | hit rate 8% among 910 | IC50, µM | purified RORgamma protein-FITC-DNA binding, fluorescence polarization | shares compounds with Rev-erbA mod;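 active = Compounds whose fitted half-maximal concentration for disrupting protein-DNA binding is below 10 micromolar; the record names Rev-erb in its text, so the target is in doubt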
An asterisk follows results filed as active; i = inactive; · = no result shown.

SMILES | TAG inh | MIN6 prolif | PG9 binder | iPSC survival up | Rev-erbA mod | T cruzi repl | NR1D1 mod conf | others
O=C(NCC(=O)N1CCN(S(=O)(=O)c2cccs2)CC1)c1ccc(Cl)cc1 | 4 | -2 | -4 | 0 | 4 | -5 | ·
CCN1CCN(CC(=O)N/N=C/c2cc(Br)cs2)CC1 | · | -1 | 2 | 0 | -4 | -18 | ·
O=C(/C=C/c1ccc([N+](=O)[O-])cc1)OCC(=O)c1ccc[nH]1 | 3 | 4 | -1 | 2 | 4 | · | ·
COC(=O)c1ccc(Cn2ccc3ccc(-c4ccc5ccn(C(=O)c6ccccc6C)c5c4)cc32)cc1 | · | · | · | · | 30* | · | 42* | RORg counter=>40
O=c1[nH]c(=S)c2[nH]c(=S)n(-c3ccccc3)c2[nH]1 | -1 | · | -3 | 2 | 15* | · | 0
COc1nc(-c2ccccc2)ccc1-c1noc(-c2cccnc2)n1 | · | -1 | -2 | 2 | 35* | 18 | 5
Cc1ccc(NC(=O)c2sc3nc(N4CCOCC4)c4c(c3c2N)CC(C)(C)OC4)cc1 | · | -5 | 4 | 0 | 6 | 3 | ·
Cc1sc(NC(=O)Cc2ccc3c(c2)OCO3)nc1-c1ccc2c(c1)CCN2C(=O)c1ccccc1F | · | -1 | -1 | 1 | 45* | 56* | 53*
COc1ccc(-c2cc(-c3cccs3)c(C#N)c(SCC(=O)NCc3ccccc3OC)n2)cc1 | 1 | -3 | 2 | -1 | 46* | -8 | 26*
Cc1cc(NC(=O)NCc2ccco2)ccc1NC(=O)NCc1ccco1 | -10 | · | -3 | -2 | -2 | · | ·
CC(C)CCNC(=O)c1ccc(Cn2c(=S)[nH]c3ccccc3c2=O)cc1 | · | 3 | 4 | 0 | 29* | 10 | 26*
C(#CCN1CCOCC1)COCCCOC(c1ccccc1)c1ccccc1 | · | -2 | -1 | 6 | -4 | -1 | ·
NC(=O)c1ccccc1NS(=O)(=O)Cc1ccc(Cl)cc1 | · | 1 | -2 | 0 | -1 | -20 | ·
CCCN1C(=O)/C(=C\C=C2\N(CC)c3ccccc3C2(C)C)SC1=S | -251 | · | 0 | -2 | 62* | 44 | 2
O=C(COC(=O)c1sc2cc(F)ccc2c1Cl)Nc1ncc(Cl)cc1Cl | · | -1 | -2 | 1 | 64* | -7 | 37* | RORg counter=>40
Cc1ccc(SC(CC(=O)c2ccc(F)cc2)C(=O)O)cc1 (stereo unspecified) | · | -7 | 0 | 0 | -3 | 1 | ·
Cn1c(SCC(=O)c2ccc3c(c2)NC(=O)CO3)nc2ccccc21 | 1 | -2 | 8 | -1 | 36* | -7 | 24*
CCOC(=O)c1c(-c2ccccc2)csc1NC(=O)c1cccc(N2C(=O)CCC2=O)c1 | 0 | 1 | 1 | 1 | 26* | -8 | 9
Cc1cccc(NC(=O)CSCC(=O)N2CCN(C(=O)c3ccco3)CC2)c1 | -13 | -3 | -1 | 0 | -2 | · | ·
CN(C)c1cc(-c2ccc(Cl)cc2)oc(=O)c1Cl | -6 | -3 | -2 | 1 | -4 | 2 | ·
CC(=O)c1cc(-c2ccccc2)n(CC(=O)NCc2ccc(Cl)cc2)c1C | · | · | · | · | 24* | · | 16*
COc1cccc(-n2c([S-])c(C(=O)Nc3ccc(S(=O)(=O)N4CCOCC4)cc3)[n+]3cc(C(N)=O)ccc23)c1 | 11 | -4 | -2 | 0 | 62* | -6 | 63* | RORg counter=i
O=C(NCc1ccccc1)[C@@H]1CCCN1C(=O)[C@H]1CCCN1C(=O)c1ccccc1 | · | · | 0 | · | -5 | · | ·
N#CCCn1cc(/C=C(\C#N)c2nc3ccccc3s2)c(-c2ccc(F)cc2)n1 | 29 | 1 | -2 | 0 | 45* | 29 | 35*
COc1ccc(/C=N/Nc2ccc(C(F)(F)F)cc2[N+](=O)[O-])cc1O | · | 0 | -5 | -1 | -6 | 5 | ·
SMILES | TAG inh | MIN6 prolif | PG9 binder | iPSC survival up | Rev-erbA mod | T cruzi repl | NR1D1 mod conf | others
CC1(C(=O)NS(=O)(=O)c2ccc(F)cc2F)CCN1C(=O)c1ccc(C2CCCCC2)cc1 (stereo unspecified) | -12 | · | -3 | 5 | -14 | · | ·
COc1ccc(N2CCN(C(=O)C(Cc3ccccc3)n3cccc3)CC2)cc1 (stereo unspecified) | -1 | -4 | -1 | -4 | -6 | -9 | ·
COc1ccc2cc(C(=O)NC3CCCCC3)c(=O)oc2c1 | 15 | · | -2 | -1 | 42* | 5 | 19*
O=C(COc1nc2ccccc2nc1N1CCOCC1)N1CCc2ccccc21 | 5 | · | -2 | -3 | 97* | -6 | 62* | RORg counter=4.3*
COc1cccc(NC(=S)Nc2cc(C)cc(C)n2)c1 | 8 | -3 | -1 | -1 | 31* | 2 | 8
CC(=O)[C@@]1(O)Cc2c(O)c3c(c(O)c2[C@H](O[C@H]2C[C@H](N)[C@H](O)[C@H](C)O2)C1)C(=O)c1ccccc1C3=O | -169 | · | -6 | -6 | 24* | · | 11*
CCOC(=O)c1c(C)[nH]c(-c2csc(C)n2)c1C | -19 | 1 | 1 | 0 | -1 | 11 | ·
CCCCCCn1cc(C(=O)O)c(=O)c2cc(F)c(N3CCN(C(=O)OCC)CC3)cc21 | · | -2 | 1 | 1 | 31* | -8 | 6
O=C(CSc1ncnc2nc[nH]c12)Nc1ccc(Br)cc1Cl | -9 | 0 | -1 | 0 | -1 | 9 | ·
C=C(C)Cc1c(C)c(C#N)c2nc3ccccc3n2c1N1CCCCC1 | -14 | -1 | -1 | 1 | 25* | 31 | 4
CN1/C(=C\C=C2/SC(=S)NC2=O)C(C)(C)c2ccccc21 | -72 | -6 | -6 | -2 | 37* | 75* | 19*
COc1ccc(C(=O)N/C(=C/c2cccnc2)C(=O)NCc2ccco2)cc1OC | 2 | -2 | -1 | 1 | -2 | 3 | ·
COc1ccc(-n2nc(C(=O)NCC(=O)N3CCN(c4ccccc4F)CC3)c3ccccc3c2=O)cc1 | · | 0 | 5 | -1 | 25* | -4 | -8
O=C(NCCCN1CCCC1)c1cc(Sc2ccc(F)cc2)nc2ccccc12 | 10 | -1 | -1 | 0 | -5 | 23 | ·
Cc1ccc2nc(-c3ccc(NC(=O)CN4C(=O)NC(C)(c5ccc(OC(F)F)cc5)C4=O)cc3)sc2c1 (stereo unspecified) | 23 | -5 | 4 | 2 | 24* | 43 | 8
COC(=O)c1sc2nc3c(cc2c1N)C(=O)CC(C)(C)C3 | · | 0 | -2 | -2 | 70* | -5 | 44* | RORg counter=>40
CCOC(=O)c1ccccc1NC(=O)Cn1cnc2c(cnn2-c2ccc(OC)cc2)c1=O | · | 1 | -1 | · | 22* | · | 9
COc1ccc(-c2cc(C(=O)Nc3cc(C)on3)no2)cc1 | -19 | 0 | 2 | 1 | 0 | -4 | ·
O=[N+]([O-])c1cc([N+](=O)[O-])c(Oc2cccnc2Br)cc1NN1CCCCC1 | 6 | -9 | 0 | 3 | 16* | -4 | -1
